Data set [1] relates to MCF7. The experiment in a line: Antiproliferative activity against human MCF7 cells assessed as reduction in cell viability after 72 hrs by MTT assay. The data set is classed as functional, cell-based. Particulars: for IC50: MCF7, 72 h. The procedure, abridged: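 MCF-7 cells (DMEM, 10% FBS, 37 °C, 5% CO2) seeded 5 × 10³/well, left overnight, then exposed to compounds (0−50 μM) for 72 h. MTT added to 0.5 mg/mL final; formazan solubilised overnight with 10% SDS in 0.01 N HCl, absorbance at 570 nm. IC50 taken relative to vehicle (0.1% DMSO) as 100% survival. Triplicate determinations, three independent experiments; paclitaxel as positive control.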
(In general: Tetrazolium dyes change colour on reduction, which living cells bring about.)

The test system of data set [2] is MCF7. The experiment in a line: Inhibition of colony formation in human MCF7 cells incubated for 10 days by crystal violet staining based assay. The data set is classed as functional, cell-based. Conditions: dose 1-5 µM, time 10.0 day. The procedure, abridged:
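Clonogenic survival: MCF-7 cells, 1 × 10³ per well, seeded overnight, then grown with 1, 2.5 or 5 μM in complete medium for 10 days. Colonies fixed with MeOH, stained with 0.5% crystal violet in 1:1 MeOH–water, counted. Surviving fraction corrected for plating efficiency, relative to vehicle; triplicates, three repeats.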

A short description of data set [3]: Antiproliferative activity against human INT-407 cells assessed as reduction in cell viability up to 50 uM after 72 hrs by MTT assay. The data set is classed as cell-based. Conditions: intestine 407, 72 h. The gist of the method: (§1)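 U2-OS (ATCC) or INT-407 cells, cultured in DMEM with 10% FBS at 37 °C, 5% CO2, assayed by MTT reduction under the conditions used for MCF-7: 72 h exposure, absorbance at 570 nm, viability relative to 0.1% DMSO vehicle control; INT-407 tested up to 50 μM.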

The test system of data set [4] is MCF7. Description: Induction of lysosomal membrane permeabilization in human MCF7 cells at 5 to 10 uM […] by AO staining based flow cytometry. The data set is classed as functional, cell-based. Conditions: dose 5-10 µM.
The test system of data set [5] is MCF7. Description: Induction of mitochondrial membrane potential loss in human MCF7 cells incubated for 6 hrs by JC1 staining based flow cytometry. The data set is classed as functional, cell-based. Conditions: dose 5-10 µM. The gist of the method: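 JC-1 assay: MCF-7 cells (1 × 10⁵/well) treated at 5 or 10 μM (legend gives 6 h, methods 8 h), stained with JC-1 (5 μg/mL) for 30 min, trypsinised, and analysed by flow cytometry. MMP loss scored from the drop in red fluorescence MFI as fold of vehicle; CCCP 10 μM as positive control. Five repeats in triplicate.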
A general note: A flow cytometer gives signals particle by particle.

Data set [6] has as its system MCF7. The experiment in a line: Induction of lysosomal membrane permeabilization in human MCF7 cells after 6 hrs by AO staining based flow cytometry. Particulars: dose 5-10 µM. The data set is classed as functional, cell-based. The gist of the method:
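MCF-7 cells treated at 5 or 10 μM (0−10 μM) for various periods, washed with PBS, then stained with acridine orange (10 μM, 15 min, 37 °C) and analysed by flow cytometry. LMP measured from green-channel MFI at 6 h as fold of vehicle; five repeats in triplicate.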

For data set [7], the system named is MCF7. The experiment in a line: Induction of cell cycle arrest in human MCF7 cells assessed as accumulation at G2 phase at 5 to 10 uM incubated for 24 hrs by propidium iodide/RNase A staining based flow cytometry. Conditions: dose 5-10 µM. The data set is classed as functional. The gist of the method: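 For the cell cycle, MCF-7 cells were exposed to vehicle, 5 or 10 μM for 24 h, stained with PI/RNase in 0.1% sodium citrate containing Triton X-100, and phase distribution was quantified by flow cytometry. Three experiments, each in triplicate.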

Data set [8] deals with MCF7. Description: Induction of apoptosis in human MCF7 cells assessed as increase in sub-G1 cell population at 10 uM after 48 hrs by propidium iodide/RNase A staining based flow cytometric analysis (reference value: 5.4 +/- 2.1 %). The data set is classed as functional.
The subject of the next data set is U2OS. The experiment in a line: Antiproliferative activity against human U2OS cells assessed as reduction in cell viability after 72 hrs by MTT assay. The data set is classed as functional, cell-based. The procedure, abridged:
as §1

For data set [9], the system named is MCF7. The experiment in a line: Induction of ROS generation in human MCF7 cells at 5 to 10 uM up to 3 hrs by DCFH-DA dye based flow cytometric analysis. The data set is classed as functional, cell-based. Conditions: dose 5-10 µM, time hrs <=3.
The test system of data set [10] is MCF7. Description: Induction of ROS generation in human MCF7 cells at 5 to 10 uM incubated for 6 hrs by DCFH-DA dye based flow cytometric analysis. The data set is classed as functional, cell-based. Particulars: dose 5-10 µM. The gist of the method: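 MCF-7 cells (1 × 10⁵/well) loaded with DCFH-DA (10 μM, 30 min), washed, then exposed to 5 or 10 μM for various periods (6 h quantified); H2O2 100 μM as positive control. DCF green fluorescence (ex 480/em 530 nm) read by flow cytometry, expressed as fold of vehicle. Three repeats in triplicate.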

Data set [11] deals with MCF7. Description: Induction of apoptosis in human MCF7 cells assessed as increase in sub-G1 cell population at 5 uM after 48 hrs by propidium iodide/RNase A staining based flow cytometric analysis (reference value: 5.4 +/- 2.1 %). The data set is classed as functional.

The source made the active and inactive calls. The calls are words filed in the database; no cut-off is given here.

What is called IC50 is the midpoint of a concentration-inhibition curve. Consider `COc1cc(CC[C@@H](O)CC(=O)CCc2ccccc2)ccc1O`, for which, in the data set on MCF7 [1], the Activity entry was “Dose-Dependent Effect” and the IC50 was > 50 µM.
As to `COc1cc(CC/C=C/C(=O)CCc2ccccc2)ccc1O`, the inhibition entry in the data set on MCF7 [2] is “Dose-Dependent Effect”. In addition, the Activity result in data set [3] was “Non-Toxic”; with MCF7 [5], “Dose-Dependent Effect”; in the data set on MCF7 [6] it was “Dose-Dependent Effect”; in the data set with MCF7 [8], 27.5%; in the data set on MCF7 [1], “Dose-Dependent Effect”; in the data set with MCF7 [11] it was 16.3%. Also, the result with MCF7 [4] and in the data set on MCF7 [9] was inactive. The result with MCF7 [7] and in the data set on MCF7 [10] was Active. Besides, the IC50 in the data set on U2OS is 10.7 µM; with MCF7 [1], 3.9 µM.
For the compound `COc1cc(CC[C@H](O)CC(=O)CCc2ccccc2)ccc1O`, in the data set on MCF7 [1], the Activity result was “Dose-Dependent Effect” and the IC50 is > 50 µM.

For the origin of these results see ChEMBL document CHEMBL4819033, “Synthesis of Bioactive Diarylheptanoids from Alpinia officinarum and Their Mechanism of Action for Anticancer Properties in Breast Cancer Cells” (J Nat Prod, 2021).
